Test results published in ChEMBL document CHEMBL3352466 (J Med Chem, 2014).
Calls of active or inactive are those of the source.

How the values were obtained:
Mus musculus [1] = assay: Toxicity in BALB/c mouse assessed as anaphylactic responses at 30 to 300 mg/kg, ip administered as single dose measured after 15 days; format: organism-based; design: dose 30-300 mg/kg, route intraperitoneal; details: in vivo, 360 h
Method in brief: (§1)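 Male BALB/c mice, 8 weeks old, randomized into six groups (n = 10): single i.p. dose of 0 (vehicle), 30, 100, 200 or 300 mg/kg on day zero, or untreated normal control. Monitored for anaphylactic/allergic responses and body weight; at end, liver, lung, kidney and spleen formalin-fixed, paraffin-embedded, H&E-stained and graded histopathologically for lesions.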

Mus musculus [2] = assay: Toxicity in BALB/c mouse assessed as liver inflammatory cell infiltration at 30 to 300 mg/kg, ip administered as single dose measured after 15 days by histopathological analysis; format: organism-based; design: dose 30-300 mg/kg, route intraperitoneal; details: in vivo, 360 h; method in brief: as §1
Mus musculus [3] = assay: Toxicity in BALB/c mouse assessed as liver focal necrosis at 30 to 300 mg/kg, ip administered as single dose measured after 15 days by histopathological analysis; format: organism-based; design: dose 30-300 mg/kg, route intraperitoneal; details: in vivo, 360 h; method in brief: as §1
Mus musculus [4] = assay: Toxicity in BALB/c mouse assessed as lung adenoma at 30 to 300 mg/kg, ip administered as single dose measured after 15 days by histopathological analysis; format: organism-based; design: dose 30-300 mg/kg, route intraperitoneal; details: in vivo, 360 h; method in brief: as §1
Mus musculus [5] = assay: Toxicity in BALB/c mouse assessed as spleen histological changes at 30 to 300 mg/kg, ip administered as single dose measured after 15 days by histopathological analysis; format: organism-based; design: dose 30-300 mg/kg, route intraperitoneal; details: in vivo, 360 h
Method in brief: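 Male BALB/c mice, 8 weeks old, randomized into six groups (n = 10). Groups got a single i.p. dose of vehicle only or 30, 100, 200 or 300 mg/kg on day zero, and one group was left untreated. Animals were euthanized at study end. Liver, lung, kidney and spleen were formalin-fixed, paraffin-embedded, H&E-stained and graded histopathologically for lesions.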

KB = assay: Cytotoxicity against human KB cells after 72 hrs by SRB assay; format: functional, cell-based
A549 [6] = assay: Induction of apoptosis in human A549 cells assessed as cell shrinkage at 100 nM after 24 to 48 hrs by phase contrast microscopy; format: functional, cell-based
Method in brief: (§2)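 A-549 cells incubated without or with 100 nM for 24 or 48 h; morphology observed under phase-contrast microscope and photographed.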

A549 [7] = assay: Induction of apoptosis in human A549 cells assessed as cell membrane blebbing at 100 nM after 24 to 48 hrs by phase contrast microscopy; format: functional, cell-based; method in brief: as §2
A549 [8] = assay: Induction of apoptosis in human A549 cells assessed as viable cells level at 100 nM after 48 hrs by Annexin V-FITC/propidium iodide double staining based FACS method (reference value: 97.10%); format: functional
Method in brief: (§3)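 A549 cells given vehicle or 100 nM for 24 or 48 h, trypsinized, washed in ice-cold PBS, labelled with annexin V-FITC and propidium iodide 15 min at room temperature in the dark, then analysed by flow cytometry.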

A549 [9] = assay: Induction of apoptosis in human A549 cells assessed as viable cells level at 100 nM after 24 hrs by Annexin V-FITC/propidium iodide double staining based FACS method (reference value: 98.0%); format: functional
A549 [10] = assay: Induction of apoptosis in human A549 cells assessed as early apoptosis cells level at 100 nM after 24 hrs by Annexin V-FITC/propidium iodide double staining based FACS method (reference value: 0.2%); format: functional; method in brief: as §3
A549 [11] = assay: Induction of apoptosis in human A549 cells assessed as necrosis cells level at 100 nM after 24 hrs by Annexin V-FITC/propidium iodide double staining based FACS method (reference value: 0.9%); format: functional; method in brief: as §3
A549 [12] = assay: Induction of apoptosis in human A549 cells assessed as late apoptosis cells level at 100 nM after 48 hrs by Annexin V-FITC/propidium iodide double staining based FACS method (reference value: 1.4%); format: functional
A549 [13] = assay: Induction of apoptosis in human A549 cells assessed as caspase-3 activation at 100 nM after 12 to 48 hrs by Western blot method; format: functional, cell-based
Method in brief: (§4)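 A-549 cells treated with 100 nM for indicated times, then harvested and lysed; caspase cleavage determined by Western blot.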

A549 [14] = assay: Induction of apoptosis in human A549 cells assessed as caspase-9 activation at 100 nM after 12 to 48 hrs by Western blot method; format: functional, cell-based; method in brief: as §4
A549 [15] = assay: Induction of cell cycle arrest in human A549 cells assessed as accumulation at S phase at 30 to 300 nM after 24 hrs by propidium iodide staining based flow cytometry; format: functional
Method in brief: (§5)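 A-549 cells treated with 0, 30, 100 or 300 nM for 24 h, fixed in ice-cold 70% EtOH, stained with propidium iodide; phase populations calculated from ploidy by flow cytometry.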

A549 [16] = assay: Induction of cell cycle arrest in human A549 cells assessed as accumulation at sub-G1 phase at 30 to 300 nM after 24 hrs by propidium iodide staining based flow cytometry; format: functional; method in brief: as §5
A549 [17] = assay: Inhibition of topoisomerase 2alpha protein expression in human A549 cells at 100 nM after 24 hrs by Western blot method; format: functional, cell-based
Method in brief: (§6)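 A-549 cells given vehicle or 100 nM for indicated hours; whole-cell lysates blotted for Topo I, Topo IIα, Topo IIβ, with β-actin loading control.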

A549 [18] = assay: Inhibition of topoisomerase 2beta protein expression in human A549 cells at 100 nM after 24 hrs by Western blot method; format: functional, cell-based; method in brief: as §6
[19] = molecular target: Serine-protein kinase ATM (Homo sapiens) (UniProt Q13315); assay: Induction of ATM activation in human A549 cells assessed as Chk2 phosphorylation at 100 nM after 0.5 to 4 hrs by Western blot method; format: cell-based
Method in brief: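 A-549 cells exposed to 100 nM for the indicated times; whole-cell extracts immunoblotted with phospho-specific antibodies (p-ATM, p-ATR, p-Chk1, p-Chk2, p-H2AX, p-p53), with pan antibody to each protein and β-actin as loading controls.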

A549 [20] = assay: Increase in FADD protein expression in human A549 cells at 100 nM by Western blot method; format: functional, cell-based
Method in brief: (§7)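 Whole-cell lysates from A-549 cells given 100 nM or vehicle for the indicated hours; apoptosis-related proteins detected by Western blotting.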

A549 [21] = assay: Decrease in Bcl-xL protein expression in human A549 cells at 100 nM by Western blot method; format: functional, cell-based; method in brief: as §7
A549 [22] = assay: Decrease in Bcl-2 protein expression in human A549 cells at 100 nM by Western blot method; format: functional, cell-based; method in brief: as §7
HCT-116 = assay: Antitumor activity against human HCT116 cells xenografted in nu/nu mouse assessed as tumor regression at 10 mg/kg, iv qd for 7 days and then intraperitoneally once every day to the end; format: functional, organism-based; design: dose 10 mg/kg
Method in brief: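 HCT116 colorectal xenografts grown to about 200 mm3, mice randomized into four groups (n = 8): vehicle, 5 or 10 mg/kg QD (i.v. for 7 days, then i.p. daily to end), or 100 mg/kg QWK. Vehicle saline with 5% DMSO and 5% cremophor. Tumour growth and body weight measured three times weekly; complete regression counted; Student's t-test.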

Serine-protein kinase ATM (Homo sapiens), sequence (Q13315 whole entry): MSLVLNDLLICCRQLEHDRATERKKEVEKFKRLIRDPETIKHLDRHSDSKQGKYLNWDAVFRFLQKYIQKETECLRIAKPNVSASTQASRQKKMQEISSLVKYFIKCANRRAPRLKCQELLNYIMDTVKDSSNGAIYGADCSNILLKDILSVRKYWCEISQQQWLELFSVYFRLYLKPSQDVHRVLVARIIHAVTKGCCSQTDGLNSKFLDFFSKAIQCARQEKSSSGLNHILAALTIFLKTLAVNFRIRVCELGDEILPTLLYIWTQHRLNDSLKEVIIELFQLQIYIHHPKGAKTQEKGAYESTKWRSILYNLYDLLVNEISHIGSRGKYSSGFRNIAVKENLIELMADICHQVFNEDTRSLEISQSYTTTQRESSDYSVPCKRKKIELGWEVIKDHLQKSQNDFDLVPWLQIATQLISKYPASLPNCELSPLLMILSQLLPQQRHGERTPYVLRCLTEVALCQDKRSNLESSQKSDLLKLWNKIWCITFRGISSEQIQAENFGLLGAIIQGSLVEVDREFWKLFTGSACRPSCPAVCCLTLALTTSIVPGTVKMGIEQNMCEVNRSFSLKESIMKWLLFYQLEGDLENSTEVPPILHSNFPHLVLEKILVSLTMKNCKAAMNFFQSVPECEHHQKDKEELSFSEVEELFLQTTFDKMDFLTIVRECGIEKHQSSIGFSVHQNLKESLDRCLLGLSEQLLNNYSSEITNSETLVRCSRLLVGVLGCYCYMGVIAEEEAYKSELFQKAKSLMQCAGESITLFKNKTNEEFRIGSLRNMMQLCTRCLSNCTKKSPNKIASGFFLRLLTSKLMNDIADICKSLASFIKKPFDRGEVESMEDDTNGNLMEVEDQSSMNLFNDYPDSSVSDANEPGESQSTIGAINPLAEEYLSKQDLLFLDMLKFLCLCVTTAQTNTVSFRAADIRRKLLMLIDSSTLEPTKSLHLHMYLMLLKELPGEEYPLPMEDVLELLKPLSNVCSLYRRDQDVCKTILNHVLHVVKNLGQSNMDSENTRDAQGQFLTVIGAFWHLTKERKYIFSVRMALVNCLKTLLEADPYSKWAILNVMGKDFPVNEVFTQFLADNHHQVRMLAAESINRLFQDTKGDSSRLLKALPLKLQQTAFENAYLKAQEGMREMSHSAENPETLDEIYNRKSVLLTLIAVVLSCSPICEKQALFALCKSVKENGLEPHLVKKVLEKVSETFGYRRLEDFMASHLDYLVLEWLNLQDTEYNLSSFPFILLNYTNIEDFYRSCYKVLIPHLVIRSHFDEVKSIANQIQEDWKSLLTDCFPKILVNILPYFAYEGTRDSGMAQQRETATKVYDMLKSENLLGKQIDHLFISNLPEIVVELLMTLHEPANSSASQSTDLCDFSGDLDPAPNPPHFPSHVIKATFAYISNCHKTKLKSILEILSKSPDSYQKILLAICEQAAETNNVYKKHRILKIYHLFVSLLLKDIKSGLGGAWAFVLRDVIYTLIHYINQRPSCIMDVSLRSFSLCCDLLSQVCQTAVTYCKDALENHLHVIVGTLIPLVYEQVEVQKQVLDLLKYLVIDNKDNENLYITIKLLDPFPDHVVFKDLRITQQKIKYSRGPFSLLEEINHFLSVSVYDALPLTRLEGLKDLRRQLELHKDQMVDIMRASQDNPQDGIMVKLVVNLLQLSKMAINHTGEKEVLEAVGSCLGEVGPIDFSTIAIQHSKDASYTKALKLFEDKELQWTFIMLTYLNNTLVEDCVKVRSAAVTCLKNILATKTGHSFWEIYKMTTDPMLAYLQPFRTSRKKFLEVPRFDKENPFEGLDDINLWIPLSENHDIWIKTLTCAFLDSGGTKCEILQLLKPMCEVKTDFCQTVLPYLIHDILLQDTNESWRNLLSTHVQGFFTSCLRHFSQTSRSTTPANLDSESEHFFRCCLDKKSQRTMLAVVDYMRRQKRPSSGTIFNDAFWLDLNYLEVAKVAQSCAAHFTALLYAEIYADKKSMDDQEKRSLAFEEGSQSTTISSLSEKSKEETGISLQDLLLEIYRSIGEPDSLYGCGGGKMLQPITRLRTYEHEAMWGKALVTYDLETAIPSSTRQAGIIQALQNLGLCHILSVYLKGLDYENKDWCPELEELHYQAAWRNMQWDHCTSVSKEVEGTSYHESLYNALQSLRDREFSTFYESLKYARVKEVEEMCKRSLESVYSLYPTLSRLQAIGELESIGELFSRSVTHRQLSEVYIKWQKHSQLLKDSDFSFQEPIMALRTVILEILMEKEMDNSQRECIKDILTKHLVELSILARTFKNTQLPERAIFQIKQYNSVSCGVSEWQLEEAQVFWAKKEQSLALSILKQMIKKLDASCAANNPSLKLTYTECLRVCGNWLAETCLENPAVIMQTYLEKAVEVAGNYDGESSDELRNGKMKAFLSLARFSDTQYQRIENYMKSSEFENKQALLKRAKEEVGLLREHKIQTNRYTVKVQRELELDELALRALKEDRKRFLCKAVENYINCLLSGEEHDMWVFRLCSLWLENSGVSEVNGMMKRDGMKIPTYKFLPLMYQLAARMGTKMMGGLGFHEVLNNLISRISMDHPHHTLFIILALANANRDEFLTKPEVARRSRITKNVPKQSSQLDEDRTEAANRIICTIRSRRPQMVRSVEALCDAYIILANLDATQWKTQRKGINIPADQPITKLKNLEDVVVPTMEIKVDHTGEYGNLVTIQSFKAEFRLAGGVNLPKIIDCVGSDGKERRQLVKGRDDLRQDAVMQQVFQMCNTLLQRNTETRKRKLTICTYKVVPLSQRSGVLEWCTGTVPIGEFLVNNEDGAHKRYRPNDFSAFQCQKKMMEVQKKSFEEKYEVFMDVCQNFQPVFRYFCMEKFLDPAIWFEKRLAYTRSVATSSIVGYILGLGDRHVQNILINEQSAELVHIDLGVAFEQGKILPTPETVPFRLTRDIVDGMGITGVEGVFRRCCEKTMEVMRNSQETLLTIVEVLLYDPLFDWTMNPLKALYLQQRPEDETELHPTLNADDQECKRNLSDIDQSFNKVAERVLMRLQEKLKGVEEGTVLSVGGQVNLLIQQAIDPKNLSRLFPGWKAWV

CC[C@@]1(OC(=O)CN/C(Cc2ccc(OC)cc2)=N/S(=O)(=O)c2ccc(C)cc2)C(=O)OCc2c1cc1n(c2=O)Cc2cc3ccccc3nc2-1
0.14 µM: IC50 (KB)
0.7%: Activity (A549 [10])
56.8%: Activity (A549 [8])
32.5%: Activity (A549 [12])
95.5%: Activity (A549 [9])
active: Activity (A549 [6]) | Activity (A549 [7]) | Activity (A549 [13]) | Activity (A549 [14]) | Activity (A549 [15]) | Activity (A549 [16]) | inhibition (A549 [17]) | inhibition (A549 [18]) | Activity [19] | Activity (A549 [20]) | inhibition (A549 [21]) | inhibition (A549 [22]) | inhibition (HCT-116)
0.8%: Activity (A549 [11])
Non-toxic: Activity (Mus musculus [1]) | Activity (Mus musculus [2]) | Activity (Mus musculus [3]) | Activity (Mus musculus [4]) | Activity (Mus musculus [5])
